The list is not random: actives were taken first. Their share in the collection is about 4%.
bCat nuc transl – beta-catenin nuclear translocation modulation. HeLa beta-catenin nuclear translocation, immunofluorescence imaging. nuclear translocation activity, % at 5 µM. hit rate 0.3% among 190,000;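 active = nuclear translocation activity above 50% at 5 µM, with a well cell count of 50 or more; inconclusive = wells under 50 cells across six images, flagged as toxic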;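 also: per-cell ratio of nuclear to cytoplasmic median beta-catenin stain intensity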
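System: HeLa cells, endogenous beta-catenin; compound dosing: 5 µM primary single dose, 0.1% DMSO, 0.02–20 µM confirmation series; incubation: 24 h compound exposure at 37°C, 5% CO2; signal: beta-catenin immunofluorescence imaging with DAPI; evaluation: % activation, nuclear-to-cytoplasmic median beta-catenin signal ratio per cell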
Cl transport mod – modulators of human KCC2 chloride dependent transport; KCC2 cells, thallium flux FluoZin-2 fluorescence; Q9H2X9; B-score of Tl+ flux slope (higher = more flux/activation; lower = inhibition) at 10 µM; hit rate 2.2% among 190,000;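 active = thallium flux slope and its plate-corrected score both differing from the plate sample mean at a set confidence after two filtering rounds, in either direction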;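 also: slope of fluorescence scaled to starting intensity during 10 to 20 s after thallium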
Pf gamet viab – kills late stage P. falciparum gametocytes; P. falciparum stage V gametocytes, ATP luminescence, 24 h; inhibition, % at 10.9 µM; hit rate 0.065% among 150,000; AID 743093;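 active = inhibition above the mean plus 3 SD of compounds within the control limits, set per campaign, cut at about 38% in these data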
MT stabilize HCS – microtubule stabilizers in HeLa cells | HeLa tubulin immunostaining HCS, 24 h; share of cells brighter than vehicle mean+2SD | % tubulin-high responders, % at 10 µM | hit rate 0.83% among 200,000 | AID 2205;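 active = plate Z-score above 3 for both tubulin-high and condensed-nucleus cell shares, with cell loss under 80%, at 10 µM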;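 also: anti alpha tubulin signal scored within the nucleus-defined area of each cell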
WT yeast gro inh – growth inhibition of WT yeast, mitochondrial fusion screen; inhibition, % at 10 µM; mitochondrial fusion phenotypic screen, WT strain; hit rate 2.1% among 190,000; in the data active = inhibition above about 58%; tested in S. cerevisiae
KCC2 secondary – KCC2 (human) modulation, secondary assay. shares compounds with Cl transport mod. HEK293-KCC2, thallium flux, FluoZin2 fluorescence; stronger effect = higher value. normalised thallium flux (F/F0 slope) at 10 µM. hit rate 15% among 3,700;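 active = thallium flux slope above the same plate's solvent-only control mean plus 3 SD; inconclusive = the two replicate wells disagree; inactive = no significant difference from solvent-only control wells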
KCC2 bumet counter – bumetanide-insensitive thallium flux in KCC2 cells with ouabain, counter-screen. AID 1714. hit rate 49% among 3,700. normalized thallium flux at 10 µM. HEK293-KCC2 + bumetanide/ouabain, thallium flux FluoZin2; stronger effect = higher value. shares compounds with Cl transport mod;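 active = thallium entry rate above the same plate's blocked-transporter control wells by more than 3 SD; inconclusive = the two repeat wells disagree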;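 also: raw slope of fluorescence over initial fluorescence between 10 and 20 s after thallium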
KCC2 secondary2 – confirmation of human KCC2 transport modulators; shares compounds with Cl transport mod; HEK293-KCC2, thallium flux FluoZin2 fluorescence; actives lie on both sides; F/F0 rise rate, 10–20 s post-thallium; normalized thallium flux at 10 µM; hit rate 23% among 3,700;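 active = thallium flux slope more than 3 SD above or below the plate's solvent-only control mean, mostly below; inconclusive = the two repeat wells disagreed; inactive = no significant shift from solvent-only controls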
HEK293 Tl flux – counter-screen for KCC2 modulators: effect in parental HEK293 cells; shares compounds with Cl transport mod; thallium flux FluoZin2, ouabain; baseline-ratio fluorescence slope, 10–20 s after thallium; thallium flux rate (normalised fluorescence) at 10 µM; hit rate 46% among 3,700; AID 1716;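 active = thallium flux rate significantly above the same plate's solvent-only control wells, beyond their mean plus 3 SD; inconclusive = the two replicate wells gave conflicting results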
KCC2 retest ouab – modulates human KCC2 on retest with ouabain; hit rate 48% among 3,700; shares compounds with Cl transport mod; HEK293-KCC2, thallium flux FluoZin2 fluorescence; bidirectional: low = inhibitor, high = activator; raw Tl+ flux slope (below DMSO = inhibition, above = activation) at 10 µM;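 active = thallium flux slope beyond 3 SD from same-plate DMSO control mean in most replicates, usually higher, sometimes lower; inconclusive = repeat tests gave conflicting results; inactive = no significant difference from controls in most replicates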;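 also: slope of initial-normalized fluorescence between seconds 10 and 20 after thallium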
HEK293 Tl flux2 – counter-screen for KCC2 modulators: effect in parental HEK293 cells | shares compounds with Cl transport mod | thallium flux FluoZin-2 fluorescence slope | thallium flux slope at 10 µM | hit rate 33% among 3,700 | AID 1718;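 active = thallium flux slope above the same plate's solvent-control mean plus 3 SD in both duplicate wells; inconclusive = duplicate wells that disagreed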;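 also: run without ouabain in cells lacking the KCC2 cotransporter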
Hits are given with their value.

How did CSc1nc2sc3c(c2c(=O)n1C1CCCCC1)CCN(C)C3 do in these assays?
bCat nuc transl: inactive; Cl transport mod: inactive; MT stabilize HCS: inactive; WT yeast gro inh: inactive; KCC2 secondary: inactive; KCC2 bumet counter: inactive; KCC2 secondary2: inactive; HEK293 Tl flux: inactive; KCC2 retest ouab: inactive; HEK293 Tl flux2: inactive

How did Cc1nn(-c2ccccc2)c2c1C(c1ccncc1)C(C#N)=C(N)O2 (stereo not given) do in these assays?
bCat nuc transl: inactive; Cl transport mod: inactive; Pf gamet viab: inactive; MT stabilize HCS: inactive; WT yeast gro inh: inactive

How did COc1ccc(NC(=O)c2oc3ccccc3c2NC(=O)c2ccc(OC)c(OC)c2)c(OC)c1 do in these assays?
Pf gamet viab: inactive

Results for Nc1n[nH]c(S(=O)(=O)CCCc2ccccc2)n1 ?
bCat nuc transl: inactive; Cl transport mod: inactive; Pf gamet viab: inactive; MT stabilize HCS: inactive; WT yeast gro inh: inactive

How did CC1CC(C)CN(C(=O)C(NS(=O)(=O)c2ccc(Br)s2)c2ccccc2)C1 (stereo not given) do in these assays?
bCat nuc transl: inactive; Cl transport mod: inactive; Pf gamet viab: inactive; MT stabilize HCS: inactive; WT yeast gro inh: inactive

Results for NC(=S)NCc1cccnc1 ?
bCat nuc transl: inactive; Cl transport mod: 4.8; Pf gamet viab: inactive; MT stabilize HCS: inactive; WT yeast gro inh: inactive; KCC2 secondary: inactive; KCC2 bumet counter: inactive; KCC2 secondary2: inactive; HEK293 Tl flux: inactive; KCC2 retest ouab: inactive; HEK293 Tl flux2: inactive

How did CC(NC(=O)c1cc2ccccc2oc1=O)c1ccccc1 (stereo not given) do in these assays?
Pf gamet viab: inactive

Results for Cc1csc(NC(=O)C2CC(=O)N(Cc3ccco3)C2)n1 (stereo not given) ?
bCat nuc transl: inactive; Cl transport mod: 2.8; Pf gamet viab: inactive; MT stabilize HCS: inactive; WT yeast gro inh: inactive; KCC2 secondary: inactive; KCC2 bumet counter: inactive; KCC2 secondary2: inactive; HEK293 Tl flux: inactive; KCC2 retest ouab: inactive; HEK293 Tl flux2: inactive

Results for CCOC(=O)CN(C(=O)c1ccccc1[N+](=O)[O-])C(C)(C)C ?
bCat nuc transl: inactive; Cl transport mod: inactive; Pf gamet viab: inactive

How did COCCNS(=O)(=O)c1ccc(-c2ccc(Cl)cc2)cc1 do in these assays?
bCat nuc transl: inactive; Cl transport mod: -2.77; Pf gamet viab: inactive; MT stabilize HCS: inactive; WT yeast gro inh: inactive; KCC2 secondary: inactive; KCC2 bumet counter: inactive; KCC2 secondary2: 0.0258; HEK293 Tl flux: inactive; KCC2 retest ouab: inconclusive; HEK293 Tl flux2: inactive

Results for C=CCNC(=S)Nc1nc2c(cc1C(=O)OCC)COC(C)(C)C2 ?
bCat nuc transl: inactive; Cl transport mod: 8.52; Pf gamet viab: inactive; KCC2 secondary: inactive; KCC2 bumet counter: 0.0224; KCC2 secondary2: inactive; HEK293 Tl flux: 0.0197; KCC2 retest ouab: 0.029; HEK293 Tl flux2: 0.0206

What do the screens show for `O=C(NC(=S)Nc1ccccc1O)c1ccc(Cl)cc1Cl`?
bCat nuc transl: inactive; Cl transport mod: 5.25; Pf gamet viab: inactive; MT stabilize HCS: inactive; WT yeast gro inh: inactive; KCC2 secondary: inactive; KCC2 bumet counter: 0.0128; KCC2 secondary2: inactive; HEK293 Tl flux: 0.013; KCC2 retest ouab: inconclusive; HEK293 Tl flux2: 0.0133

What do the screens show for `C=CCN(CC=C)C(=S)NC(=O)/C=C/c1ccc(OC)cc1`?
bCat nuc transl: inactive; Cl transport mod: 73.8; MT stabilize HCS: inactive; WT yeast gro inh: inactive; KCC2 secondary: 0.0105; KCC2 bumet counter: 0.136; KCC2 secondary2: 0.0963; HEK293 Tl flux: 0.111; KCC2 retest ouab: 0.109; HEK293 Tl flux2: 0.0868

How did CCNC(=S)N/N=C(\C)c1ccc2ccccc2c1OC(F)F do in these assays?
bCat nuc transl: inactive; Cl transport mod: 7.69; Pf gamet viab: inactive; MT stabilize HCS: inactive; WT yeast gro inh: 72.9; KCC2 secondary: 0.0121; KCC2 bumet counter: 0.0625; KCC2 secondary2: inactive; HEK293 Tl flux: 0.0218; KCC2 retest ouab: 0.0456; HEK293 Tl flux2: 0.0149

Results for CCC(C)(C)NCC(=O)Nc1ccc(OC(F)(F)F)cc1 ?
bCat nuc transl: inactive; Cl transport mod: inactive; MT stabilize HCS: inactive; WT yeast gro inh: inactive

Results for O=C(CC(=O)Nc1ccccn1)Nc1ccccn1 ?
bCat nuc transl: inactive; Pf gamet viab: inactive; MT stabilize HCS: inactive; WT yeast gro inh: inactive

Results for O=C1Cc2cc(CCN3CCN(c4nsc5ccccc45)CC3)c(Cl)cc2N1 ?
bCat nuc transl: inactive; Cl transport mod: inactive; WT yeast gro inh: inactive

What do the screens show for `CC(C)c1ccc(CNC(=O)C(=O)Nc2nccs2)cc1`?
bCat nuc transl: inactive; Cl transport mod: 12.4; MT stabilize HCS: inactive; WT yeast gro inh: inactive; KCC2 secondary: inconclusive; KCC2 bumet counter: 0.0191; KCC2 secondary2: inactive; HEK293 Tl flux: 0.0188; KCC2 retest ouab: inconclusive; HEK293 Tl flux2: 0.0157

What do the screens show for `COc1ccccc1-c1nnc2sc(COc3ccccc3)nn12`?
bCat nuc transl: inactive; Cl transport mod: inactive; MT stabilize HCS: inactive; WT yeast gro inh: inactive; KCC2 secondary: inactive; KCC2 bumet counter: inconclusive; KCC2 secondary2: 0.024; HEK293 Tl flux: 0.00636; KCC2 retest ouab: 0.0148; HEK293 Tl flux2: inconclusive

What do the screens show for `CC1(C)CC(=O)C/C(=N\NC(=O)Cc2ccccc2)C1`?
bCat nuc transl: inactive; Cl transport mod: inactive; Pf gamet viab: inactive; MT stabilize HCS: inactive; WT yeast gro inh: inactive

Results for CCSc1n[nH]c2nc3c(c(=O)n12)C1(CCCC1)Cc1ccccc1-3 ?
bCat nuc transl: inactive; Cl transport mod: inactive; MT stabilize HCS: inactive; WT yeast gro inh: inactive

Results for Cc1cccc(OCCCC(=O)Nc2ccc(S(N)(=O)=O)cc2)c1C ?
bCat nuc transl: inactive; Cl transport mod: inactive; Pf gamet viab: inactive; MT stabilize HCS: inactive; WT yeast gro inh: inactive

Screening results (PubChem BioAssay)
